Screening results deposited in PubChem BioAssay by Sanford-Burnham Center for Chemical Genomics.
STEP inh: blocks human striatal-enriched tyrosine phosphatase. recombinant STEP, OMFP fluorogenic substrate, fluorescence. P54829. inhibition, % at 20 µM. 360,000 tested, 0.25% active;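 active = inhibition at 20 µM, scaled per plate between control wells, above about 37%, limit read from the data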
Target sequence (P54829 whole entry, looked up): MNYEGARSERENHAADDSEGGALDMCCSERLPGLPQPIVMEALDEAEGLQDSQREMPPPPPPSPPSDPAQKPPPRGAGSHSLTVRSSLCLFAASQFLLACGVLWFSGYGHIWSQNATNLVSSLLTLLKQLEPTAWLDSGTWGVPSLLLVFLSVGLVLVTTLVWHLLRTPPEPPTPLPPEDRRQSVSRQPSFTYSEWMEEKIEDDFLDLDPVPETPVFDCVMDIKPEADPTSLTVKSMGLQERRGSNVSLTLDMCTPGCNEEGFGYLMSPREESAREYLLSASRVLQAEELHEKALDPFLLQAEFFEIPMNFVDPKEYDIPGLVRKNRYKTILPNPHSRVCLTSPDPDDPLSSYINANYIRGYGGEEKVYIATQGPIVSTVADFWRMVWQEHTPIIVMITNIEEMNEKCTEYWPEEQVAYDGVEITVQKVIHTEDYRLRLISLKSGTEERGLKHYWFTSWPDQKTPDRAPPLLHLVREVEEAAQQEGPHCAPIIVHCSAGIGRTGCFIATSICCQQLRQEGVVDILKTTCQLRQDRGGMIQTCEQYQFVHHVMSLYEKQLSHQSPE
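Measure: Control-normalized % inhibition with plate pattern correction | Test system: STEP phosphatase, cell-free reaction | Medium: pH 6.0 Bis-Tris with DTT and Tween 20 | Technique: Fluorescence, 480/540 nm | Times: Reaction 20 min, ambient temperature | Doses: Single compound dose of 20 µM, 1% DMSO final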
SUMO1-SIM PPI: SUMO1-SIM interaction modulation; P63165; SUMO1 binding to a labelled peptide, TR-FRET, 1 h; inhibition, % at 20 µM; 360,000 tested, 0.33% active; AID 602429; in the data active = inhibition above about 37%
Target sequence (P63165 whole entry, looked up): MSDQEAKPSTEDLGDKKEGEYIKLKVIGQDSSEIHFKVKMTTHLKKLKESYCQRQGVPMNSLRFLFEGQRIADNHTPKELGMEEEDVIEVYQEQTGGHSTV
LMPTP inh: blocks human LMPTP phosphatase. P24666. recombinant LMPTP-A, OMFP fluorogenic substrate, fluorescence intensity. inhibition, % at 20 µM. 360,000 tested, 0.22% active. AID 651560;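 active = compounds that cut the enzyme signal by at least half of the control window in the single-dose screen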
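Assay system: LMPTP-A enzyme. Input: 0.625 nM LMPTP-A final. Probe or stimulus: 400 µM OMFP. Compound dosing: single 20 µM dose. Schedule: 50 min dark incubation at room temperature. Detection: fluorescence intensity of OMFP turnover product. Read-out: percent inhibition versus substrate-only and uninhibited controls. Benchmarks: no-enzyme low control, uninhibited high control.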
Scp1 inh: inhibitors of human Scp-1 phosphatase. 340,000 tested, 0.88% active. inhibition, % at 20 µM. Recombinant Scp1, phosphopeptide, malachite green phosphate absorbance. Q9GZU7;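 active = inhibition above about 50% at 20 µM, limit read from the data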
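System: truncated SCP-1 phosphatase (76-261aa); medium: Tris acetate buffer pH 5.5 with MgCl2 and Tween-20; incubation: 45 min room-temperature reaction, 5 min colour, 30 min stabiliser; compound: single 20 µM dose, 1% DMSO; reagent: Phosphorylated 17-residue peptide substrate; read-out: % inhibition at 20 µM; technique: colorimetric free-phosphate detection, absorbance 630 nm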
DNMT1 block: DNMT1 (human) enzyme inhibition | P26358 | DNMT1 molecular beacon, Hinp1I cleavage, fluorescence | inhibition (reported as % activation of signal), % at 10 µM | 360,000 tested, 0.83% active | AID 588458; in the data active = inhibition above about 50%
Scp-1 conf: confirmation of human Scp-1 phosphatase inhibitors; shares compounds with Scp1 inh; 2,500 tested, 61% active; inhibition, % at 20 µM; AID 540281; recombinant SCP-1 catalytic domain, phosphate release, malachite green absorbance
MG interference: colorimetric interference in Scp-1 counter-screen; shares compounds with Scp1 inh; Colorimetric interference counterscreen, malachite green absorbance 630 nm; apparent inhibition (interference), % at 20 µM; 2,500 tested, under 10 active;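 also: compounds added after enzyme reaction finished so only phosphate colour detection is probed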
Scp1 DSF: validation of human Scp-1 inhibitors by thermal shift binding. thermal shift relative to vanadate control, % at 40 µM. Recombinant SCP1, Sypro Orange thermal shift Tm. 1,500 tested, 25% active. shares compounds with Scp1 inh;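 active = substances whose mean melting-temperature shift, as a percentage of the reference inhibitor's shift, reaches about 5.3%, limit read from the data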
A number is an active result; - = inactive; . = no result shown. This is a sample that favours compounds with a hit; in the whole collection about 1.7% have one here.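 The calls were made as follows, unless noted: active = inhibition of at least 30% at 20 µM; inactive = the rest.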

SMILES | STEP inh | SUMO1-SIM PPI | LMPTP inh | Scp1 inh | DNMT1 block | Scp-1 conf | MG interference | others
COc1ccc([C@H]2CC(=O)C=C(c3ccnc4ccc(Cl)cc34)C2)cc1 | - | - | - | 59.1 | - | - | -
CN(CC(=O)Nc1ccc(F)cc1)C(=O)Cn1cnc2ccc(Cl)cc2c1=O | - | - | - | - | - | . | .
Cn1c(=O)c(C(=O)CN2CC(=O)Nc3ccccc32)c(N)n(Cc2ccccc2)c1=O | - | - | - | - | - | - | -
CCSc1cc(N2CCOCC2)nc(-c2ccc(Cl)cc2)n1 | - | - | - | - | - | . | .
Cc1ccc(NC(=O)COC(=O)C2CCC(=O)N2)c(S(=O)(=O)N2CCOCC2)c1 (stereo unspecified) | - | - | - | - | - | - | -
CCOC(=O)[C@@H]1[C@H]2COc3cc(OC)ccc3[C@H]2N2C(=O)N(c3ccc(C)cc3)C(=O)[C@@]12C | - | - | - | - | - | . | .
C=CCn1c(COc2ccccc2F)nnc1SCC(=O)NC(=O)NCc1ccco1 | - | - | - | 91 | - | 65 | - | Scp1 DSF=-
COc1cc(/C=C/c2cccc[n+]2C)ccc1OCC(=O)Nc1cccc(Cl)c1 | - | - | - | 70.3 | - | 32.4 | - | Scp1 DSF=-
CC(=O)c1ccccc1C(=O)N1CCCC(N2CCN(Cc3ccc4c(c3)OCO4)CC2)C1 (stereo unspecified) | - | - | - | 65.0 | - | - | -
N#Cc1c(-c2ccco2)cc(-c2ccccc2)[nH]c1=O | - | - | - | - | - | . | .
CC(C)(C)OC(=O)NCCCCCc1cn(CC(=O)NCCCCCCCCCCC(=O)N2CCN(C(=O)OC(C)(C)C)CC2)nn1 | - | - | - | 61.3 | - | - | -
C=CCn1c(Cc2cccs2)nnc1SCC(=O)NCc1ccco1 | - | - | - | 53 | - | 47 | - | Scp1 DSF=-
O=C(NNC(=O)C1CC(=O)N(Cc2ccccc2)C1)c1ccc(F)cc1 (stereo unspecified) | - | - | - | - | - | . | .
CC(=O)Nc1ccc(NC(=O)C(=O)N/N=C/c2cccnc2)cc1 | - | - | - | - | - | . | .
COc1ccc(Cl)cc1NC(=O)CCNC(=O)Cn1ccc2ccccc2c1=O | - | - | - | - | - | . | .
COc1ccccc1P(=O)(c1ccccc1)c1ccccc1 | - | - | - | - | - | . | .
O=C(NCc1ccccc1Br)c1cccc2c1C(=O)c1ccc(N3CCC(Cc4ccccc4)CC3)cc1S2(=O)=O | - | - | - | - | - | . | .
COc1ccc2nc(COC(=O)c3cccs3)c(C(C)=O)[n+]([O-])c2c1 | - | - | - | 103 | - | - | -
COc1cc2c(C#N)c(N3CCOCC3)nc(N)c2c(N)n1 | - | - | - | - | - | . | .
C=CCC1NS(=O)(=O)OCC1NC(=O)OCC(Cl)(Cl)Cl (stereo unspecified) | - | - | - | - | - | . | .
COc1cc(C(=O)N/N=C/c2sc(=O)n(-c3ccccc3)c2Cl)cc(OC)c1OC | - | - | - | 50 | - | - | -
CN(C)S(=O)(=O)c1cccc(C(=O)OCC(=O)Nc2sccc2C(N)=O)c1 | - | - | - | 56.9 | - | - | -
CC(C)(C)Cc1c(-c2cccc(Cl)c2)nc2ccc(Br)cn12 | - | - | - | . | - | . | .
CN=c1nc(-c2ccccc2)n(-c2ccccc2)s1 | - | - | - | 76.5 | - | - | -
O=C(O)C(F)=C(c1ccccc1)c1ccccc1 | - | - | - | 52 | - | - | -
SMILES | STEP inh | SUMO1-SIM PPI | LMPTP inh | Scp1 inh | DNMT1 block | Scp-1 conf | MG interference | others
CCCN(C(=O)CSCc1ccc(Cl)cc1)c1c(N)n(Cc2ccccc2)c(=O)[nH]c1=O | - | - | - | - | - | . | .
CCCCCCOc1ccc(/C(N)=N/O)cc1 | - | - | - | - | - | . | .
C/C(N)=C(/C#N)C(=O)COC(=O)CNC(=O)c1ccc(Cl)cc1Cl | - | - | - | - | - | . | .
O=C(CSc1nc(N2CCOCC2)nc(N2CCOCC2)n1)Nc1cccc(C(F)(F)F)c1 | - | - | - | - | - | . | .
Nc1c(OS(=O)(=O)c2ccccc2)cccc1OS(=O)(=O)c1ccccc1 | - | - | - | . | - | . | .
Cc1ccnc(NS(=O)(=O)c2ccc(NC(=O)Cc3ccc(F)cc3)cc2)n1 | - | - | - | - | - | . | .
COC(=O)Nc1ccc(S(=O)(=O)N2CCC(C(=O)NCc3ccc4c(c3)OCO4)CC2)cc1 | - | - | - | - | - | . | .
COc1ccc(NC(=O)COC(=O)c2cc3c(s2)CCC3)cc1 | - | - | - | 57 | 66 | 63 | - | Scp1 DSF=-
Cc1ccccc1Cn1cc(NC(=O)c2cc3nc(-c4ccco4)cc(C(F)(F)F)n3n2)cn1 | - | - | - | - | - | . | .
CN1C(=O)/C(=C2\SC(=S)N(CCCCCC(=O)O)C2=O)c2ccccc21 | 98.5 | - | 85.1 | 103.5 | - | 67.8 | - | Scp1 DSF=-
Cc1cccc(CCNC(=O)c2cc(S(=O)(=O)N3CCCCC3)c[nH]2)c1 | - | - | - | - | - | . | .
C=CCNC(=O)N1CCCC(N2CCN(c3ccccc3OC)CC2)C1 (stereo unspecified) | - | - | - | - | - | . | .
COc1ccccc1C(=O)Nc1cc(-c2ccc(C)cc2)no1 | - | - | - | - | - | . | .
Cc1c(C(=O)O)sc2nc(/C=C/c3cccc(F)c3)[nH]c(=O)c12 | - | - | - | 81.0 | - | - | -
Cc1ccc(NC(=O)CC(=O)Nc2ccc(C)c(C)c2)cc1C | - | - | - | 62.2 | - | 82.2 | - | Scp1 DSF=-
CCC1(c2ccccc2)NC(=O)N(CC(=O)NNC(=O)COc2ccc(Cl)cc2C)C1=O (stereo unspecified) | - | - | - | - | - | - | -
COc1cccc(NC(=O)c2cc(-c3ccco3)nc3ccccc23)c1 | - | - | - | 66.1 | - | 31.4 | - | Scp1 DSF=-
O=C1NCCn2ccc(=O)cc21 | - | - | - | - | - | . | .
COc1ccc(CC(=O)NNC(=O)COc2ccc3ccccc3c2)cc1 | - | - | - | 57.0 | - | 51.6 | - | Scp1 DSF=-
Cc1ccc(C(=O)Cn2c(C(=O)OCCO)cc3ccccc32)cc1 | - | - | - | - | - | . | .
COCc1cc(CN(C)C(=O)c2oc3c(F)cccc3c2C)[nH]n1 | - | - | - | - | - | . | .
O=C(CSc1nc(-c2ccccc2)nc2ccccc12)Nc1cccc(C(=O)O)c1 | - | - | - | - | - | . | .
